# Data reported in publication PMC3302728 (Nature Communications, 2011).
# Legend:
# [1] = biological target: GluN1/GluN2D NMDA receptor (Rattus norvegicus, UniProt P35439+Q62645); assay: EC50 of agonist response; type: cell-based
# Outline: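 Xenopus laevis oocytes injected with 5-10 ng cRNA (GluN1:GluN2 ratio 1:2), stored at 15°C, recorded 2-4 days later at 23°C. Two-electrode voltage clamp at -30 to -60 mV in pH 7.4 HEPES bath with Ba2+ and 30 μM glycine. Concentration-response curves fitted per oocyte with a Hill equation to give EC50 and Hill coefficient.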
# [2] = biological target: GluN2D ligand-binding domain (Rattus norvegicus, UniProt Q62645, DEL565-685); assay: X-ray crystallography; conditions: co-crystal with 10 mM ligand; D1-D2 cleft
# Sequence of GluN2D ligand-binding domain (Q62645 424-564, stated change not applied): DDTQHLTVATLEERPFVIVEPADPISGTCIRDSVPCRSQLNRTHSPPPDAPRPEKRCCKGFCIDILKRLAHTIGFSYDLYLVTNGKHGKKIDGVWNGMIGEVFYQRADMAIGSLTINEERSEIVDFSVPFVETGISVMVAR
# Sequence of GluN2D ligand-binding domain (Q62645 686-827, stated change not applied): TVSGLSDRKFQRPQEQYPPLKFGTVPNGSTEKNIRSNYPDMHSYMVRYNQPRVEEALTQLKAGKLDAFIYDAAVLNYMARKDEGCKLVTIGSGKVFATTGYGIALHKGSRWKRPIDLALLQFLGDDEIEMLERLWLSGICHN
# Sequence of GluN1/GluN2D NMDA receptor (Q62645 28-1323, other chains not shown): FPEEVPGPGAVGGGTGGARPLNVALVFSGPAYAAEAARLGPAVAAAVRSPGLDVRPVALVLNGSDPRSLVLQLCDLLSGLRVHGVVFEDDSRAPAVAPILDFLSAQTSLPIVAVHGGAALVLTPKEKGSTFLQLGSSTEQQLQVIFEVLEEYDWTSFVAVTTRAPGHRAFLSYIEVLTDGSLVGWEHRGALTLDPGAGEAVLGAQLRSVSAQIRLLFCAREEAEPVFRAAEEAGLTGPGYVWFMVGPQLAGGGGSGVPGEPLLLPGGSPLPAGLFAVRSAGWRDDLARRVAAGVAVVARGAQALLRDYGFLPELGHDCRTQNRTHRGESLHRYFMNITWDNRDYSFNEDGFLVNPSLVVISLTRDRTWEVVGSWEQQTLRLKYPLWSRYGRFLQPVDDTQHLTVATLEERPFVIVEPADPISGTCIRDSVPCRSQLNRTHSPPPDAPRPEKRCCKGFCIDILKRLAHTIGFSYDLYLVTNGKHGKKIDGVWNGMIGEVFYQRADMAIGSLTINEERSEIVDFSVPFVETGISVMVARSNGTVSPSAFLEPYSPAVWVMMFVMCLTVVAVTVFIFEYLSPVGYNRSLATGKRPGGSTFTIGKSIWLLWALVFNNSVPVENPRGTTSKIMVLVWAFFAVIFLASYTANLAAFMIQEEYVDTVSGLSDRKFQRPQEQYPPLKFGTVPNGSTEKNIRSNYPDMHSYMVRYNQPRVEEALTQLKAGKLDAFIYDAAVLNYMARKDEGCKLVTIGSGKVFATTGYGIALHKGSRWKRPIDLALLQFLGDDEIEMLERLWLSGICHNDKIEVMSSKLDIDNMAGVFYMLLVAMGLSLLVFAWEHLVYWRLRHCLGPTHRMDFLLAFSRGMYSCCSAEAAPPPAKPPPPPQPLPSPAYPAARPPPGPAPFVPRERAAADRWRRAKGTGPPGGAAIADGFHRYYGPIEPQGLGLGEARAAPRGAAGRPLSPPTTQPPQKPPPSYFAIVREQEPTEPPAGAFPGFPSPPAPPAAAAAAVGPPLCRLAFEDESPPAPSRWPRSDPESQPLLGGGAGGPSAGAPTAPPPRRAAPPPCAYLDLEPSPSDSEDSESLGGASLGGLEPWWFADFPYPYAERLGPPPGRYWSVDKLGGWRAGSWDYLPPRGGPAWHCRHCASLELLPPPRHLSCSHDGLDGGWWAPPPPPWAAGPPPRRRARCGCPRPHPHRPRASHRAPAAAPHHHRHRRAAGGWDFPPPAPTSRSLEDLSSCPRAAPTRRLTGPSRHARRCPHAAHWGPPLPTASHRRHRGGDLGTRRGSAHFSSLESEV
EC50 [1] [µM],SMILES,X-ray crystallography [2]
5,N[C@@H](CC(=O)O)C(=O)O [L-aspartate],"GluN2D ligand-binding domain structures in complex with D- and L-glutamate, L-aspartate, and NMDA"
–,N[C@@H](CCC(=O)O)C(=O)O [L-glutamate],"GluN2D ligand-binding domain structures in complex with D- and L-glutamate, L-aspartate, and NMDA"
–,N[C@H](CCC(=O)O)C(=O)O [D-glutamate],"GluN2D ligand-binding domain structures in complex with D- and L-glutamate, L-aspartate, and NMDA"
